In brackets after ≈: the same amount, converted by molar mass.

Data set [1] concerns Phocaeicola vulgatus. Kind of data set: Ratio of antibacterial (Bacteroides vulgatus) activities compared to that of trimethoprim and metronidazole. It counts as functional.
For data set [2], the system named is Bacteroides thetaiotaomicron. Kind of data set: Ratio of antibacterial (Bacteroides thetaiotaomicron) activities compared to that of trimethoprim and metronidazole. In kind it is functional.
In data set [3] the test system is Clostridioides difficile. Kind of data set: Ratio of antibacterial (Clostridium difficile) activities compared to that of trimethoprim and metronidazole. In kind it is functional.
Data set [4] has as its system Clostridium perfringens. The experiment in a line: Ratio of antibacterial (Clostridium perfringens) activities compared to that of trimethoprim and metronidazole. It counts as functional.
For data set [5], the target named is T1, Dihydrofolate reductase (Rattus norvegicus, UniProt Q920D2).
T1 sequence (Q920D2 whole entry): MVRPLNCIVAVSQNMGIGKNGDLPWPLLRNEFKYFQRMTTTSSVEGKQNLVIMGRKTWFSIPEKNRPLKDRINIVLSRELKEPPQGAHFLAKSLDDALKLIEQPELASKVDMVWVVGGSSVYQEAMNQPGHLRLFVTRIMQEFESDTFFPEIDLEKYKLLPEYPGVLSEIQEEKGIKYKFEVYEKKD
Kind of data set: In vitro inhibition of rat liver dihydrofolate reductase. The note with it: read-out: I50.

The target of data set [6] is Dihydrofolate reductase (Staphylococcus aureus, UniProt P0A017). The experiment in a line: Antibacterial activity against Staphylococcus aureus DHFR. The gist of the method:
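S. aureus (strain S8862) DHFR was partially purified by ammonium sulfate fractionation and gel filtration. The assay used 0.1 M imidazole chloride pH 6.4, 12 mM mercaptoethanol, 60 µM NADPH and 45 µM dihydrofolate at 30 °C, read at 340 nm. Enzyme, NADPH and inhibitor were preincubated 2 min before dihydrofolate was added. I50 came from % inhibition vs log[inhibitor] plots of steady-state velocities.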

The subject of data set [7] is Escherichia coli. The experiment in a line: Antibacterial (Escherichia coli) activity compared to trimethoprim. In kind it is functional. The gist of the method:
(§1)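 Each MIC is divided by the MIC of trimethoprim run alongside. Serial dilutions were normally 0.1, 0.3, 1, 3, 10, etc., and occasionally 1, 5 and 10. For E. coli the value is the average over six strains.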

In data set [8] the test system is Fusobacterium nucleatum. The experiment in a line: Ratio of antibacterial (Fusobacterium nucleatum) activities compared to that of trimethoprim and metronidazole. It counts as functional.
In data set [9] the test system is Klebsiella pneumoniae. Kind of data set: Antibacterial (Klebsiella pneumoniae CN3632) activity compared to trimethoprim. It counts as functional. The gist of the method:
as §1

The subject of data set [10] is Mycolicibacterium smegmatis. The experiment in a line: Antibacterial (Mycobacterium smegmatis S3254) activity compared to trimethoprim. In kind it is functional. The essentials: as §1
In data set [11] the test system is Pasteurella multocida. The experiment in a line: Antibacterial (Pasteurella multocides ATCC 6587) activity compared to trimethoprim. In kind it is functional. The essentials: as §1
The subject of data set [12] is Proteus vulgaris. The experiment in a line: Antibacterial (Proteus vulgaris CN329) activity compared to trimethoprim. In kind it is functional. The gist of the method:
as §1

Data set [13] can be described thus: Antibacterial (Salmonella typhi CN512) activity compared to trimethoprim. In kind it is functional, salmonella typhosa.
Data set [14] deals with Shigella flexneri. The experiment in a line: Antibacterial (Shigella flexneri CN6007) activity compared to trimethoprim. It counts as functional. The essentials:
as §1

The subject of data set [15] is Serratia marcescens. The experiment in a line: Antibacterial (Serratia marcescens CN2398) activity compared to trimethoprim. In kind it is functional. The gist of the method: as §1
The test system of data set [16] is Streptococcus pyogenes. The experiment in a line: Antibacterial ([…] CN10) activity compared to trimethoprim. It counts as functional. The essentials: as §1
Data set [17] deals with Staphylococcus aureus. Kind of data set: Antibacterial (Staphylococcus aureus CN491) activity compared to trimethoprim. In kind it is functional. The gist of the method: as §1
Data set [18] has as its system Klebsiella aerogenes. The experiment in a line: Antibacterial (Enterobacter aerogenes 2201/86) activity compared to trimethoprim. It counts as functional. The essentials:
as §1

A short description of data set [19]: Half-life in dogs Plasma. In kind it is ADME, organism-based, Canis lupus familiaris. The note with it: dog. The essentials:
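Two fasted (18 h) male beagles received 5 mg/kg […] (free base), co-dosed with 5 mg/kg trimethoprim in propylene glycol. Jugular plasma was sampled from 0.17 to 24 h. Drug was extracted, separated by TLC and read by fluorescence densitometry. t1/2 came from least-squares linear regression of the postabsorption segment of the plasma curve.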

In data set [20] the target is Bifunctional dihydrofolate reductase-thymidylate synthase (Plasmodium berghei str. ANKA, UniProt Q27713). The experiment in a line: In vitro inhibition of dihydrofolate reductase of Plasmodium berghei. The note with it: read-out: I50.
Data set [21] relates to Klebsiella aerogenes. Kind of data set: Ratio of antibacterial (Enterobacter aerogenes, 2201/86) activities of compound and trimethoprim. It counts as functional. The essentials:
as §1

The test system of data set [22] is Klebsiella pneumoniae. Kind of data set: Ratio of antibacterial (Klebsiella pneumoniae CN3632) activities of compound and trimethoprim. In kind it is functional. The gist of the method: as §1
For data set [23], the system named is Proteus vulgaris. Kind of data set: Ratio of antibacterial (Proteus vulgaris CN329) activities of compound and trimethoprim. It counts as functional. The gist of the method:
as §1

For data set [24], the system named is Shigella dysenteriae. Kind of data set: Ratio of antibacterial (Shigella dysentariae CN513) activities of compound and trimethoprim. It counts as functional.
Data set [25] deals with Staphylococcus aureus. Kind of data set: Ratio of antibacterial (Staphylococcus aureus CN491) activities of compound and trimethoprim. It counts as functional. The gist of the method: as §1
Data set [26] relates to Salmonella. Kind of data set: Ratio of antibacterial (Salmonella typhi CN512) activities of compound and trimethoprim. In kind it is functional, salmonella typhosa.
For data set [27], the system named is Escherichia coli. Kind of data set: Ratio of antibacterial (Escherichia coli CN314) activities of compound and trimethoprim. In kind it is functional.
Data set [28] addresses T2, Dihydrofolate reductase (Escherichia coli, UniProt P0ABQ4).
T2 sequence (P0ABQ4 whole entry): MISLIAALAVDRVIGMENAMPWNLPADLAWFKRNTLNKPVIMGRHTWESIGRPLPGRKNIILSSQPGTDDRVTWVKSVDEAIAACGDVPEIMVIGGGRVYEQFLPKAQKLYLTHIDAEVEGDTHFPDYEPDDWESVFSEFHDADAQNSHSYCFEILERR
The experiment in a line: In vitro inhibition of dihydrofolate reductase of Escherichia coli. The note with it: read-out: I50. The essentials: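 The E. coli DHFR assay contained 1 nM enzyme, with the lower limit for I50 arbitrarily set at 2 nM. I50 was estimated from plots of % inhibition of steady-state velocity vs log inhibitor concentration.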

The test system of data set [29] is Streptococcus pyogenes. The experiment in a line: Ratio of antibacterial (Streptococcus pyogenes CN10) activities of compound and trimethoprim.

Sequence of Bifunctional dihydrofolate reductase-thymidylate synthase (Q27713 whole entry): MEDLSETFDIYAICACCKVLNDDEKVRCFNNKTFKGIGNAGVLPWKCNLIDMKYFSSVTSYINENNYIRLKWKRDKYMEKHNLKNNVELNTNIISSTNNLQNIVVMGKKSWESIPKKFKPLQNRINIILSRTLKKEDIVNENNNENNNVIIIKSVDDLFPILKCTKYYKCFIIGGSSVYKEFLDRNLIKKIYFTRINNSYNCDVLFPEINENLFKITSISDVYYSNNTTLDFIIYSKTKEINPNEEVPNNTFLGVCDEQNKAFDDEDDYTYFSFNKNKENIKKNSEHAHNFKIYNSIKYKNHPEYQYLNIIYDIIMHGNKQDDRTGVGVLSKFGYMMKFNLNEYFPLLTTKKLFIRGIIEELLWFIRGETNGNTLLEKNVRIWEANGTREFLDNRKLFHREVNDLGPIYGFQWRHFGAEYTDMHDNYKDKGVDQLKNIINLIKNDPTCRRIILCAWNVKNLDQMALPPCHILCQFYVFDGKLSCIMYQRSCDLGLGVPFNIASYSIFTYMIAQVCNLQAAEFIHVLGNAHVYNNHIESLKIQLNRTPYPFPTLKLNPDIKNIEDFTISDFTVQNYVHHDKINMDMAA
Sequence of Dihydrofolate reductase (Staphylococcus aureus, UniProt P0A017) (P0A017 whole entry): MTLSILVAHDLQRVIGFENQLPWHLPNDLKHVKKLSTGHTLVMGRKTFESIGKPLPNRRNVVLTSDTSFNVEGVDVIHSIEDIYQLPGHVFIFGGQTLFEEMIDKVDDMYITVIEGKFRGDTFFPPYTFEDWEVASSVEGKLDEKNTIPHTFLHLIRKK

By MIC is commonly meant the smallest concentration in the dilution series that meets the test's criterion for growth inhibition. The Ki is the equilibrium dissociation constant of an inhibitor or competing ligand from its target. Higher therefore signals weaker binding. As to `C=CCc1cc(Cc2cnc(N)nc2N)cc(CC=C)c1OC`, the MIC was 0.2 µg/mL in data set [1]; 0.2 µg/mL in [2]; more than 25 µg/mL in data set [3]; 25 µg/mL in data set [4]; 72 µg/mL (≈ 232 µM) in [7]; 0.8 µg/mL in [8]. Besides, the MIC in data set [9] was more than 10 µg/mL; in [10] it was 10 µg/mL (≈ 32.2 µM); in [11], 20 µg/mL (≈ 64.4 µM); in data set [12], 100 µg/mL (≈ 322 µM); in [13], 100 µg/mL (≈ 322 µM); in data set [14], 100 µg/mL (≈ 322 µM). Also, the MIC is more than 10 µg/mL in data set [15], 1 µg/mL (≈ 3.22 µM) in [16], 5 µg/mL (≈ 16.1 µM) in [17] and 100 µg/mL (≈ 322 µM) in [18]. The IC50 in data set [5] was 18000 nM. In data set [6], this molecule had a Ki of 2.1 nM.
In general, half-life refers to the time needed for the level to fall by half in the phase considered. A higher half-life goes with slow decline. In the case of `C=CCc1cc(Cc2cnc(N)nc2N)cc(OC)c1O`, the half-life in data set [19] is 0.7 h. The MIC in [1] was 1.6 µg/mL; in [2], 1.6 µg/mL; in [3] it was more than 25 µg/mL; in [4], more than 25 µg/mL; in data set [7] it was 1 µg/mL (≈ 3.49 µM); in [8], 0.2 µg/mL. The MIC in [9] was found to be 0.3 µg/mL (≈ 1.05 µM); in data set [10], 3 µg/mL (≈ 10.5 µM); in data set [11], 1 µg/mL (≈ 3.49 µM); in data set [12] it was 3 µg/mL (≈ 10.5 µM); in [13], 3 µg/mL (≈ 10.5 µM); in [14], 1 µg/mL (≈ 3.49 µM). In addition, the MIC in data set [15] was found to be 3 µg/mL (≈ 10.5 µM); in [16], 1 µg/mL (≈ 3.49 µM); in data set [17], 0.3 µg/mL (≈ 1.05 µM); in data set [18] it was 1 µg/mL (≈ 3.49 µM). For the same molecule, the IC50 in [5] came to 14700 nM.
As to `CCCc1cc(Cc2cnc(N)nc2N)cc2c1OC(C)C2C` (configuration not stated), the values for the IC50 in data set [5], in [20] and in data set [28] were 2040 nM, 12 nM and 13 nM, respectively. Further, the MIC stood at 30 µg/mL in data set [21]; 100 µg/mL in [22]; 100 µg/mL in data set [23]; 100 µg/mL in data set [24]; 1 µg/mL in data set [25]; 100 µg/mL in [26]. The values for the MIC in data set [27] and in [29] were 30 µg/mL and 1 µg/mL, respectively.
Consider `C/C=C/c1cc(Cc2cnc(N)nc2N)cc(OC)c1OC`, for which, in [19], the half-life is 2.25 h. The MIC is 0.8 µg/mL in data set [1]; 1.6 µg/mL in data set [2]; more than 25 µg/mL in data set [3]; more than 25 µg/mL in data set [4]; 6 µg/mL (≈ 20 µM) in [7]; 0.8 µg/mL in data set [8]. Also, the MIC in data set [9] was found to be 10 µg/mL (≈ 33.3 µM); in data set [10], 3 µg/mL (≈ 9.99 µM); in [11], 10 µg/mL (≈ 33.3 µM); in [12] it was 3 µg/mL (≈ 9.99 µM); in data set [13] it was 3 µg/mL (≈ 9.99 µM); in data set [14], 10 µg/mL (≈ 33.3 µM). The MIC was 1 µg/mL (≈ 3.33 µM) in data set [15], 0.1 µg/mL (≈ 0.333 µM) in [16], 0.1 µg/mL (≈ 0.333 µM) in data set [17] and 10 µg/mL (≈ 33.3 µM) in data set [18]. In addition, the IC50 in data set [5] amounted to 57000 nM.
For the molecule `CCCc1cc(Cc2cnc(N)nc2N)cc2c1OC(C)(C)C2`, the IC50 turned out to be 9900 nM in data set [5], 240 nM in [20] and 280 nM in data set [28]. Also, the MIC in [21] worked out at 100 µg/mL; in data set [22], 100 µg/mL; in [23], 100 µg/mL; in data set [24] it was 300 µg/mL; in [25], 3 µg/mL; in data set [26] it was 300 µg/mL. Besides, the MIC in [27] is 100 µg/mL; in [29], 3 µg/mL.
Regarding `Cc1cc(Cc2cnc(N)nc2N)cc2c1OC(C)(C)C2`, the values for the IC50 in [5] and in [28] were 37000 nM and 55 nM, respectively. Further, the MIC in data set [21] turned out to be 30 µg/mL; in data set [22] it was 10 µg/mL; in data set [23], 10 µg/mL; in [24], 10 µg/mL; in [25], 3 µg/mL; in data set [26], 10 µg/mL. The MIC is 10 µg/mL in [27] and 3 µg/mL in data set [29].
As for `CCc1cc(Cc2cnc(N)nc2N)cc2c1OC(C)C2` (configuration not stated), the IC50 was found to be 11000 nM in data set [5], 100 nM in data set [20] and 19 nM in data set [28]. Further, the MIC is 30 µg/mL in [21]; 30 µg/mL in data set [22]; 30 µg/mL in [23]; 30 µg/mL in [24]; 1 µg/mL in data set [25]; 30 µg/mL in data set [26]. The figures for the MIC in [27] and in data set [29] were 30 µg/mL and 1 µg/mL, respectively.

The values are drawn from ChEMBL document CHEMBL1124568, “2,4-Diamino-5-benzylpyrimidines as antibacterial agents. 13. Some alkenyl derivatives with high in vitro activity against anaerobic organisms” (J Med Chem, 1989).
